# A3G deaminase: blocks human APOBEC3G single-stranded DNA deamination | Q9HC16 | recombinant A3G, ssDNA deamination FAM/TAMRA fluorescence | inhibition, % at 20 µM | 330,000 compounds, 0.28% hits | AID 493012;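 active means inhibition of at least 40% at 20 µM, with no more than 30% in the related APOBEC3A deaminase screen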;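 further: plate controls were DMSO wells with A3G for no effect and wells lacking A3G enzyme for full effect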
# Target sequence (Q9HC16 whole entry, looked up): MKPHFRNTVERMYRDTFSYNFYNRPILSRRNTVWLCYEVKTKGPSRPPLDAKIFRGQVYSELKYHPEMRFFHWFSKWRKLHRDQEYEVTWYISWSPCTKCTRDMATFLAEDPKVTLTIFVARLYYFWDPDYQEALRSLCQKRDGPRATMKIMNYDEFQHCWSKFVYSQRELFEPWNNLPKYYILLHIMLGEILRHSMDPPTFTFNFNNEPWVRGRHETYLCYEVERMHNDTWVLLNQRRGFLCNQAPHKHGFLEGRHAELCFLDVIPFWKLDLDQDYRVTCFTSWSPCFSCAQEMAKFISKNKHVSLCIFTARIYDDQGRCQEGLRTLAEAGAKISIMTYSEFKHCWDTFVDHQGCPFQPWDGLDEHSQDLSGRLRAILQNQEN
# A3A deaminase: human APOBEC3A DNA deaminase inhibition | P31941 | recombinant A3A, FAM/TAMRA ssDNA deamination fluorescence | inhibition, % at 20 µM | 330,000 compounds, 0.41% hits | AID 493011;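 active means at least 40% inhibition at 20 µM here, with at most 30% in a related deaminase screen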;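 further: plate controls were A3A with DMSO for no effect and wells lacking A3A enzyme for full effect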
# Target sequence (P31941 whole entry, looked up): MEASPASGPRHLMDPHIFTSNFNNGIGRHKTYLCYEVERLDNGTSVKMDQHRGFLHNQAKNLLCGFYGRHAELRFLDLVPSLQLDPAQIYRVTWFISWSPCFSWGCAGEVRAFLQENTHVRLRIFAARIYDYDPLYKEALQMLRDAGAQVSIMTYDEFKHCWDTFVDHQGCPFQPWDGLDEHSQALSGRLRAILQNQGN
# SUMO HTRF inh: SUMOylation inhibition; inhibition, % at 35 µM; P63279; 290,000 compounds, 0.36% hits; HTRF SUMOylation assay, SAE1/SAE2 + UBC9, in vitro; in the data active means inhibition above about 50%, passing the limit was not always enough
# M18AAP inhibitor: blocks P. falciparum M18 aspartyl aminopeptidase. inhibition, % at 7.35 µM. 290,000 compounds, 1.2% hits. recombinant PfM18AAP, H-Glu-NHMec fluorogenic cleavage. AID 1822;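 active means inhibition above the campaign mean inhibition over all tested compounds plus 3 SD, cut at about 28% in these data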;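 further: 0% = plate median of test compound wells and 100% = 2 mM ZnCl2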
# HKDC1 inhibitor: inhibitors of human hexokinase HKDC1; recombinant HKDC1, G6PDH/diaphorase resazurin coupled fluorescence; inhibition, % at 20 µM; AID 493160; 340,000 compounds, 0.16% hits;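 active means inhibition above about 35% when tested at 20 µM, limit read from the data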;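 further: plate controls were DMSO wells with enzyme for no effect and DMSO wells lacking enzyme for full effect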
#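 Test system: Recombinant HKDC1 (HK5) hexokinase enzyme, produced in-house | Input: HKDC1 at 5 µg/mL | Buffer or medium: Tris pH 8.0 buffer with MgCl2, Tween-20, BSA, BME | Schedule: 90 min reaction incubation at room temperature, dark | Technique: Resazurin-to-resorufin fluorescence via G6PDH and diaphorase coupling, 525/613 nm | Controls: DMSO wells with and without enzyme mix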
# PfG6PD inh: PfG6PD (Plasmodium falciparum) enzyme inhibition; AID 504690; PfGluPho enzyme, NADPH resazurin-diaphorase fluorescence; 350,000 compounds, 0.78% hits; inhibition, % at 20 µM;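 active means inhibition reaching at least a set limit at 20 µM in the primary screen, cut at about 59% in these data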;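 further: 0% = DMSO wells with substrate and 100% = DMSO wells lacking glucose-6-phosphate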
# PfGluPho conf: PfG6PD inhibition, single-dose confirmed. inhibition, % at 20 µM. shares compounds with PfG6PD inh. 2,400 compounds, 34% hits. recombinant PfGluPho, NADPH-diaphorase-resazurin fluorescence;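 active means inhibition of at least 50% at 20 µM in any single replicate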;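 further: 0% = DMSO with substrate and 100% = DMSO lacking glucose-6-phosphate substrate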
# Diaph ctr 10uM: diaphorase inhibition or oxidation at 10 uM NADPH | inhibition, % at 20 µM | AID 504862 | diaphorase-coupled resazurin reduction, fluorescence, NADPH 10 uM | 820 compounds, 39% hits | shares compounds with PfG6PD inh;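 active means average inhibition reaching 50% or more with the compound at 20 µM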;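 further: resorufin red fluorescence formed as diaphorase reduces resazurin using NADPH; 0% = DMSO with enzyme and 100% = DMSO without enzyme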
# Diaph ctr 30uM: diaphorase inhibition or oxidation at 30 uM NADPH; shares compounds with PfG6PD inh; inhibition, % at 20 µM; Diaphorase/resazurin coupled assay, resorufin fluorescence; 820 compounds, 29% hits;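 active means inhibition averaging 50% or more, tested at 20 µM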;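 further: 0% = DMSO with enzyme and 100% = DMSO wells lacking diaphorase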
# Active calls of the source: *; · = not tested or not shown. Compounds with a hit are over-represented: about 2.4% of the library has one in this group of screens.
SMILES,A3G deaminase,A3A deaminase,SUMO HTRF inh,M18AAP inhibitor,HKDC1 inhibitor,PfG6PD inh,PfGluPho conf,others
S=c1nc[nH]c2c1ncn2-c1ccc(Cl)cc1,·,·,·,·,-5,66*,24,
CCOc1ccccc1C(=S)NC1CCCCC1,1,-7,18,-7,-3,9,·,
O=[N+]([O-])c1cccnc1N1CCC(c2cc(-c3ccc(Cl)cc3Cl)n[nH]2)CC1,2,4,-20,-4,1,17,·,
N#CC1=C2SCN(Cc3ccccc3)CN2C(=O)CC1c1ccccc1F (stereo unspecified),-2,-3,12,26,13,61*,26,
CCn1c(C)nc2cc(C(=O)NNC(=O)c3ccc(C)cc3)ccc21,-8,5,·,·,-5,36,·,
COc1cc(/C=C/C(=O)O)cc(S(=O)(=O)Nc2ccc3[nH]c(=O)[nH]c3c2)c1OC,-5,0,-3,-6,-5,9,·,
Cc1ccc(NC(=O)CSc2nc(=O)n(CCCN3CCOCC3)c3c2CCCC3)c(C)c1,-1,1,·,·,-6,3,·,
CCOC(=O)c1[nH]c2ccc(C)cc2c1NC(=O)CN1CCCCC1,-6,-3,2,0,-1,-1,·,
Cc1ccc(/C=N/NC(=O)CCCOc2ccc(Cl)cc2Cl)cc1,1,1,-11,3,10,67*,35,
O=C(CC1C(=O)NCCN1Cc1ccc(Cl)c(F)c1)NCCc1cccnc1 (stereo unspecified),-2,3,19,-2,0,4,·,
CCOc1cc(CNc2ccc(N3CCCC3)cc2)cc(Cl)c1OC,8,-2,22,10,2,84*,63*,Diaph ctr 10uM=-4;Diaph ctr 30uM=-5
Cc1ccc(NC(=O)c2cc3ccccc3cc2O)cc1,-4,6,19,8,5,18,·,
O=C(Nc1nnc(CSCc2ccc(F)cc2)s1)c1cccc([N+](=O)[O-])c1,-9,-8,15,1,-3,73*,44,
COc1ccc(OC)c(N(C(=O)c2ccco2)C(C(=O)NC2CCCC2)c2cc(OC)c(OC)c(OC)c2)c1 (stereo unspecified),-13,-2,-8,1,0,2,·,
COC(=O)CCSc1cc(NCCOC(C)=O)c([N+](=O)[O-])c2nonc12,-2,-1,13,6,21,-3,·,
CCCCNC(=O)CCCCC(=O)N/N=C/c1cccc(Cl)c1,-6,-1,-12,-5,-8,65*,11,
Cc1cc2nc3ccc(N(C)C)cc3nc2cc1N,69,47,·,·,24,79*,32,
Cc1ccccc1OCC(=O)N/N=C/c1cn(C)c2ccccc12,-10,-3,-18,3,4,64*,24,
Cc1ccc(-c2nc3n(n2)Cc2ccccc2-3)cc1,2,2,7,-5,-2,77*,37,
O=C(CCCOc1ccc(Cl)cc1Cl)n1nnc2ccccc21,-2,2,3,-2,16,1,·,
CN(C)c1ccc(C(=S)NCc2ccco2)cc1,15,-1,17,5,-4,63*,3,
Cc1ccc(OCC(=O)N/N=C/c2cn(C)c3ccccc23)cc1,-2,-2,-7,6,-3,7,·,
COc1ccc([C@H]2C(C#N)=C([S-])N[C@](C)(O)[C@@H]2[n+]2ccccc2)cc1,·,·,16,11,6,69*,38,
Cc1cc(C(F)F)n2nc(C(=O)Nc3ccc(S(=O)(=O)N4CCCCCC4)cc3)nc2n1,-5,-2,·,5,-5,-8,·,
O=C1c2ccccc2-c2onc3ccc(NCc4ccco4)c1c23,-70,-59,-50,25,23,74*,25,
SMILES,A3G deaminase,A3A deaminase,SUMO HTRF inh,M18AAP inhibitor,HKDC1 inhibitor,PfG6PD inh,PfGluPho conf,others
O=C(Nc1ccc(C(O)(C(F)(F)F)C(F)(F)F)cc1)c1ccc(Cl)c([N+](=O)[O-])c1,-2,-1,-19,9,7,63*,-10,
c1cc2c(cc1CN1CCN(C3CCCCCC3)CC1)OCO2,-6,-1,19,4,-2,9,·,
Cc1ccccc1OCC(=O)N/N=C/c1ccc(Sc2nc3ccccc3s2)o1,-6,-4,-16,0,8,123*,59*,Diaph ctr 10uM=44;Diaph ctr 30uM=44
COc1ccc(/C=N/NC(=O)c2ccc(CN3C(=O)c4cccc5cccc3c45)cc2)cc1O,-6,-2,18,3,-2,58,·,
CCN1CCN(CC(O)COCc2ccccc2)CC1 (stereo unspecified),-5,-2,24,-8,-9,-2,·,
CC1(C)O[C@@H]2[C@H](O1)[C@@H](COS(=O)(=O)O)O[C@H]2n1cnc2c(N)ncnc21,-1,0,·,·,·,·,·,
CCOC(=O)c1c(CC(C)C)csc1NC(=O)c1ccccc1C(=O)O,-7,-5,20,-16,-2,-24,·,
Cc1c(C(=O)Nc2nonc2-c2ccc(F)cc2)oc2ccc(F)cc12,-7,0,-1,-6,-2,-19,·,
CN1/C(=C/C=N/n2cnnc2)C(C)(C)c2ccccc21,-2,-4,-12,27,-8,8,·,
CCCN1C(=O)COc2ccc(C(=O)c3ccccc3C(=O)O)cc21,-5,-3,18,4,0,9,·,
Cc1ccc(-c2n[nH]c(=S)n2/N=C/c2cccs2)cc1,17,-9,-16,12,-5,35,·,
O=C(/C=C/C(Cl)(Cl)Cl)Nc1ccc(Cl)cc1,·,·,·,·,2,96*,18,
O=C(N/N=C/c1cccc(Oc2ccccc2)c1)c1ccccc1Br,-5,-3,-32,-4,19,89*,32,
CC1CC(C)C[N+](=C2C=C(N3CCCC3)CC(C)(C)C2)C1 (stereo unspecified),·,·,15,-12,-6,-8,·,
CC(=O)C(Sc1ncnc2c1nnn2-c1ccc(F)cc1)C(=O)N(C)C (stereo unspecified),33,2,14,4,-6,62*,19,
COc1ccccc1NS(=O)(=O)c1cc(NC(=O)c2cccnc2)ccc1N1CCCCC1,-8,-2,·,·,-3,23,·,
Cc1ccc(Nc2cc(C)nc(N3CCOCC3)n2)cc1,-7,-4,36,0,0,61*,12,
Cn1cnc([N+](=O)[O-])c1Sc1ncnc2nc[nH]c12,-8,1,-9,6,-2,9,·,

# Screening results deposited in PubChem BioAssay by several laboratories.
